Article PMC7159910 (Science Advances, 2020)

How the values were obtained:
[1] = test system: PHF20L1 expression in MDA-MB-231 cells; assay: Western blotting of PHF20L1 in cells exposed to CoCl2; assay type: cell-based, human; settings: MDA-MB-231 cells exposed to CoCl2
In short: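 MDA-MB-231 cells, grown in L-15 medium with 10% FBS at 37°C without CO2, treated with CoCl2 as hypoxia mimic; lysates immunoblotted for PHF20L1 and for HIF1α as hypoxia marker.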

PHF20L1 TUDOR domain = assay: ITC

Which “induction of PHF20L1 protein by hypoxia activator” value [1] does the source give for [Cl][Co][Cl] [CoCl2, cobalt chloride] here?
The value was “PHF20L1 was indeed induced”.

For H3K27me2 peptide (ITC), which Kd (PHF20L1 TUDOR domain) is on record?
Its Kd is 73.6 µM.
